Activity calls are given as the source filed them. The rule behind the calls is not given here.
How the values were obtained:
[1] = target: T1, Protein cereblon/Poly [ADP-ribose] polymerase 1 (Homo sapiens, UniProt P09874+Q96SW2); experiment: Protac activity at CRBN/PARP1 in human PC-3 cells assessed as induction of PARP1 degradation measured after 24 hrs by Western blot analysis; type: cell-based
Procedure, shortened: (§1)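 Concentration-response over a wide range, 24 h exposure; PARP1 quantified by western blot and normalized to β-tubulin density; DC50 derived from two biologically independent experiments.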
Target sequence in this assay (P09874 whole entry): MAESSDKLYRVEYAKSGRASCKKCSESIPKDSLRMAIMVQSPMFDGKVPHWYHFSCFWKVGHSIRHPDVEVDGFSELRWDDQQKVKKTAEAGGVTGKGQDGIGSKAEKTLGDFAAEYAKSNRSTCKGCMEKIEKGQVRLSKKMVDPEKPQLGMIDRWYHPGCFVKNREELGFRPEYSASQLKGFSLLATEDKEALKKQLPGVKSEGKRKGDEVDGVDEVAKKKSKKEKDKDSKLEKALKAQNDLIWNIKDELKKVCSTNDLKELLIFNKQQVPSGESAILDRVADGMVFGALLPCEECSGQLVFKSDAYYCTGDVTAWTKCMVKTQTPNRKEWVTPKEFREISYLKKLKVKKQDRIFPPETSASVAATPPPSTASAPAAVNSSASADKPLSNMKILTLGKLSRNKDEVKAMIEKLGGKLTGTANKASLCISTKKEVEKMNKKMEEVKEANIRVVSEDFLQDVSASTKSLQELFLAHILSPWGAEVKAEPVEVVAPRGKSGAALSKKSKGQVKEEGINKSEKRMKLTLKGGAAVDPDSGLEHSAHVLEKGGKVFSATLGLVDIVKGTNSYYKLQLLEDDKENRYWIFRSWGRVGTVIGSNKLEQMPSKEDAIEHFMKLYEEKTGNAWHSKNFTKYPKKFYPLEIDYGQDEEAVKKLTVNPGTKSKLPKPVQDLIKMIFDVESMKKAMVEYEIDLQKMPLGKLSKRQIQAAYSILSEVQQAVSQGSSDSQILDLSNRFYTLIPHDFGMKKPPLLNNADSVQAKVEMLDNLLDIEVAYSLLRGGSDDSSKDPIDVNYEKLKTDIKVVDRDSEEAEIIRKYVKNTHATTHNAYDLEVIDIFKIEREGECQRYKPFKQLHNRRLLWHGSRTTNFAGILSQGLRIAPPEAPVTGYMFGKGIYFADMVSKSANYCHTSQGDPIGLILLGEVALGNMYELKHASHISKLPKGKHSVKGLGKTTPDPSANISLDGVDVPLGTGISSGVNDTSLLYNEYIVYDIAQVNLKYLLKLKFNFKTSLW
Target sequence in this assay (Q96SW2 whole entry): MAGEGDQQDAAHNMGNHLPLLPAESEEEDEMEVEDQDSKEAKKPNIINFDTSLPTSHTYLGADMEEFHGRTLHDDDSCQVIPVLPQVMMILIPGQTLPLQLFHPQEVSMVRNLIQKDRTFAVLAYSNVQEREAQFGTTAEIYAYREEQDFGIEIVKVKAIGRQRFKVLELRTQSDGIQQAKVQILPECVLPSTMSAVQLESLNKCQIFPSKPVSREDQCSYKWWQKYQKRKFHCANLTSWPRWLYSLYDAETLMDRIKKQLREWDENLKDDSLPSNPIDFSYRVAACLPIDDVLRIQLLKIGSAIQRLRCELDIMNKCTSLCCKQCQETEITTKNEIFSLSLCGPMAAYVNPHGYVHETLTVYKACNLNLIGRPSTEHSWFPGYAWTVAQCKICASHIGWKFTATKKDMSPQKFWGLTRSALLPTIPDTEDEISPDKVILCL

MDA-MB-436 = experiment: Induction of DNA damage in human MDA-MB-436 cells assessed as increase in gammaH2AX foci formation incubated for 24 hrs by Western blot analysis; type: functional, cell-based; conditions: dose microM 0.1-10, time 24.0 hrs
Procedure, shortened: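 MDA-MB-436 (BRCA1-/-) or Capan-1 (BRCA2-/-) cells were treated 24 h at the indicated concentrations. Lysis was in RIPA buffer with protease inhibitors, and 20-30 μg protein was run on SDS-PAGE. Blots were probed for γH2AX, with β-tubulin as the loading control, and detected by ECL.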

[2] = target: T1, Protein cereblon/Poly [ADP-ribose] polymerase 1; experiment: Protac activity at CRBN/PARP1 in human CAPAN-1 cells assessed as induction of PARP1 degradation at 100 nM measured after 6 hrs by Western blot analysis; type: cell-based
Procedure, shortened: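 Capan-1 cells were treated with 100 nM over a time course. PARP1 was measured by western blot and normalized to β-tubulin.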
Target sequence in this assay (P09874 2-1014 limits assumed): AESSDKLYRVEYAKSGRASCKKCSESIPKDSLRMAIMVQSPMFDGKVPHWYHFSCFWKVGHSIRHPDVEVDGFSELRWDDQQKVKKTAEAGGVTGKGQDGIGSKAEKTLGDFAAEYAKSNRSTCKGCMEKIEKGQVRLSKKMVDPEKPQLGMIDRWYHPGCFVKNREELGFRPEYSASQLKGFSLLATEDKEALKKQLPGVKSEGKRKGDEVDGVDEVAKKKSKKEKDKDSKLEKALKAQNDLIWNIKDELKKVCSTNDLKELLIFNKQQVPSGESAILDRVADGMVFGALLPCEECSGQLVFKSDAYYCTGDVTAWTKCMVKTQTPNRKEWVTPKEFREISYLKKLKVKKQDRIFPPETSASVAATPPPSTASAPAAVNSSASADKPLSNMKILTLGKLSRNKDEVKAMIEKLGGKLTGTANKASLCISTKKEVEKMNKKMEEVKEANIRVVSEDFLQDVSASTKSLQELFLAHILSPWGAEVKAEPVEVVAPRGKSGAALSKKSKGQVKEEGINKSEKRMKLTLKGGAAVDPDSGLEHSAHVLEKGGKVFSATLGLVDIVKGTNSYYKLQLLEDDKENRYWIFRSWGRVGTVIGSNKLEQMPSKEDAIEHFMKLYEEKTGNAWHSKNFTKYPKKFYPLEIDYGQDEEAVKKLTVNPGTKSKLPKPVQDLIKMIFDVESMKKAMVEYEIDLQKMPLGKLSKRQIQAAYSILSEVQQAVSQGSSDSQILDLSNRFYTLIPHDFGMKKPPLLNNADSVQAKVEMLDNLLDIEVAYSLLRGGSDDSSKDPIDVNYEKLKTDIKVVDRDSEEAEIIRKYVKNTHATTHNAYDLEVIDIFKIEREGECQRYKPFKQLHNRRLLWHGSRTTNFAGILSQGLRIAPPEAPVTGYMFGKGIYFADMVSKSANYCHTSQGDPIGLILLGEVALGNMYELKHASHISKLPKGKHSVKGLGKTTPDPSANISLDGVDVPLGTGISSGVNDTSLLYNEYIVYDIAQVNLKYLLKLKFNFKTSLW
Target sequence in this assay (Q96SW2 whole entry partner): as the sequence (Q96SW2 whole entry) above

PC-3 = experiment: Antiproliferation activity against human PC-3 assessed as cell growth inhibition incubated for 7 days by CCK-8 assay; type: functional, cell-based; conditions: time 7.0 day
Procedure, shortened: (§2)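 Cells were sub-cultured at least twice and seeded for 24 h before dosing. Compounds came from 10 mM DMSO stocks, given as 10 points of 3-fold serial dilution starting at 10-20 μM. Incubation was about 7 days (Capan-1 13 days) at 37 °C, 5% CO2. Read-out was CCK-8 absorbance at 450 nm, as % growth versus DMSO wells (duplicate wells). IC50 was fitted by nonlinear regression; three independent experiments.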

CAPAN-1 = experiment: Antitumor activity against Capan1 cells xenografted in Balb/c mouse assessed as tumor growth inhibition at 25 mg/kg, ip administered 5 times a week for 3 weeks; type: functional, organism-based
Procedure, shortened: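 Male BALB/c nude mice (5-6 weeks old) carried subcutaneous Capan-1 xenografts (5×10^6 cells, right armpit). At ~150 mm³ they were randomized (6 per group). Dosing was 100 mg/kg by oral gavage daily for 21 days, or 25 mg/kg intraperitoneally 5 times a week for 3 weeks. Vehicle was 5% DMSO/20% PEG400/10% Cremophor EL/65% saline. Tumor volume was (length/2)×width², measured 2-3 times weekly.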

[3] = target: T1, Protein cereblon/Poly [ADP-ribose] polymerase 1; experiment: Protac activity at CRBN/PARP1 in human SW-620 cells assessed as induction of PARP1 degradation at 10 nM incubated for 24 hrs by Western blot analysis relative to control; type: cell-based
Target sequence in this assay (P09874 2-1014 limits assumed): as the sequence (P09874 2-1014 limits assumed) above
Target sequence in this assay (Q96SW2 whole entry partner): as the sequence (Q96SW2 whole entry) above

[4] = Acute toxicity in Balb/c mouse xenografted with SW-620 cells assessed as lethality at 5 to 10 mg/kg, ip qd administered for 5 days in presence of TMZ; type: organism-based; conditions: in vivo, 120 h, dose 5-10 mg/kg, time 5 day
Procedure, shortened: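 In male BALB/c nude mice (5–6 weeks), s.c. SW620 xenografts (6×10^6 cells, right armpit) were grown to about 150 mm³, then randomised, 6 per group. The agent was given once daily for 5 days, orally or i.p., in 5% DMSO/20% PEG400/10% Cremophor EL/65% saline. TMZ 50 mg/kg was given orally once daily for 5 days from day 0, 45 min after the agent. Body weight was measured 2–3 times weekly.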

[5] = Acute toxicity in Balb/c mouse xenografted with Capan1 cells assessed as lethality at 25 to 50 mg/kg, ip qd administered for 5 days in presence of cisplatin; type: organism-based; conditions: in vivo, 120 h, dose 25-50 mg/kg, time 5 day
Procedure, shortened: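 Male BALB/c nude mice (5–6 weeks) carried s.c. Capan-1 xenografts (5×10^6 cells, right armpit) and were randomised at about 150 mm³, 6 per group. The agent was given once daily on days 0–4, by oral gavage or i.p., in DMSO/PEG400/Cremophor EL/saline vehicle. Cisplatin 6 mg/kg in saline was given i.p. on day 2, 45 min after the agent. Body weight was recorded 2–3 times weekly.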

[6] = Tmax in ICR mouse at 25 mg/kg, ip by LC-tandem mass spectrometry analysis; type: ADME, organism-based; conditions: in vivo
Procedure, shortened: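 Female ICR mice (20-23 g, 6-7 weeks, n = 3) given a single 25 mg/kg ip dose in 5% DMSO/15% Solutol HS15/80% D5W; plasma at 0.5, 1, 2, 4, 6, 8 and 24 h, protein precipitated with methanol, drug quantified by LC-MS/MS against a standard curve.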

CWR22R = experiment: Antiproliferation activity against human 22Rv1 assessed as cell growth inhibition incubated for 7 days by CCK-8 assay; type: functional, cell-based; conditions: time 7.0 day; procedure, shortened: as §2
[7] = target: T1, Protein cereblon/Poly [ADP-ribose] polymerase 1; experiment: Protac activity at CRBN/PARP1 in human MDA-MB-231 cells assessed as induction of PARP1 degradation at 30 nM incubated for 1 to 24 hrs by Western blot analysis; type: cell-based; conditions: time hrs 1-24
Target sequence in this assay (P09874 2-1014 limits assumed): as the sequence (P09874 2-1014 limits assumed) above
Target sequence in this assay (Q96SW2 whole entry partner): as the sequence (Q96SW2 whole entry) above

[8] = AUCall in ICR mouse at 25 mg/kg, ip by LC-tandem mass spectrometry analysis; type: ADME, organism-based; parameters: dose 25 mg/kg; conditions: in vivo
Procedure, shortened: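 Female ICR mice (20-23 g, 6-7 weeks old, n = 3) received a single 25 mg/kg intraperitoneal dose formulated in 5% DMSO/15% Solutol HS15/80% D5W. Plasma was sampled at 0.5, 1, 2, 4, 6, 8 and 24 h and protein-precipitated with methanol. Compound was quantified by LC-MS/MS against a standard curve.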

[9] = target: T1, Protein cereblon/Poly [ADP-ribose] polymerase 1; experiment: Protac activity at CRBN/PARP1 in human MDA-MB-436 cells assessed as induction of PARP1 degradation at 30 nM incubated for 24 hrs in presence of proteasome inhibitor carfilzomib by Western blot analysis
Target sequence in this assay (P09874 2-1014 limits assumed): as the sequence (P09874 2-1014 limits assumed) above
Target sequence in this assay (Q96SW2 whole entry partner): as the sequence (Q96SW2 whole entry) above

[10] = target: T1, Protein cereblon/Poly [ADP-ribose] polymerase 1; experiment: Protac activity at CRBN/PARP1 in human MDA-MB-468 cells assessed as induction of PARP1 degradation at 30 nM incubated for 1 to 24 hrs by Western blot analysis; type: cell-based; conditions: time hrs 1-24
Target sequence in this assay (P09874 2-1014 limits assumed): as the sequence (P09874 2-1014 limits assumed) above
Target sequence in this assay (Q96SW2 whole entry partner): as the sequence (Q96SW2 whole entry) above

[11] = target: T1, Protein cereblon/Poly [ADP-ribose] polymerase 1; experiment: Protac activity at CRBN/PARP1 in human CAPAN-1 cells assessed as induction of PARP1 degradation at 100 nM incubated for 24 hrs by Western blot analysis relative to control; type: cell-based
Procedure, shortened: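 Capan-1 cells were treated 24 h (1-1000 nM, or a wider dose range for DC50). Lysis was in RIPA buffer with protease inhibitors, and 20-30 μg protein was blotted. PARP1 was normalized to β-tubulin and to DMSO control, quantified by densitometry. DC50 came from two independent experiments.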
Target sequence in this assay (P09874 2-1014 limits assumed): as the sequence (P09874 2-1014 limits assumed) above
Target sequence in this assay (Q96SW2 whole entry partner): as the sequence (Q96SW2 whole entry) above

[12] = target: T1, Protein cereblon/Poly [ADP-ribose] polymerase 1; experiment: Protac activity at CRBN/PARP1 in human MDA-MB-468 cells assessed as induction of PARP1 degradation measured after 24 hrs by Western blot analysis; type: cell-based; procedure, shortened: as §1
Target sequence in this assay (P09874 whole entry): as the sequence (P09874 whole entry) above
Target sequence in this assay (Q96SW2 whole entry): as the sequence (Q96SW2 whole entry) above

[13] = target: T1, Protein cereblon/Poly [ADP-ribose] polymerase 1; experiment: Protac activity at CRBN/PARP1 in human SW-620 cells assessed as induction of PARP1 degradation at 30 nM incubated for 24 hrs in presence of 0.1 to 1 uM CRBN ligand pomalidomide by Western blot analysis; type: cell-based

Structure (SMILES): O=C(CCCCCCCCCCC(=O)N1CCN(C(=O)c2cc(Cc3n[nH]c(=O)c4ccccc34)ccc2F)CC1)NCCNc1cccc2c1C(=O)N(C1CCC(=O)NC1=O)C2=O (configuration not stated)
- DC50 [1]: 578 pM
- Activity (MDA-MB-436): Dose-dependent effect
- Activity [2]: Active
- Activity (PC-3): Active
- Activity (CAPAN-1): Active
- Activity [3]: > 99%
- Activity [4]: Non-Toxic
- Activity [5]: Non-Toxic
- Tmax [6]: 15 min
- Activity (CWR22R): Active
- Activity [7]: Active
- AUC [8]: 5320 ng·h/mL
- Activity [9]: inactive
- Activity [10]: Active
- Activity [11]: 100%
- DC50 [12]: 263 pM
- Activity [13]: inactive
